The record followed here is ChEMBL document CHEMBL3621102, “Structure-activity study of quinazoline derivatives leading to the discovery of potent EGFR-T790M inhibitors” (Eur J Med Chem, 2015).

Series [1] deals with Mus musculus. Put plainly: Toxicity in NCI-H1975 xenografted BALB/c mouse assessed as body weight change at 13 mg/kg po, qd for 21 days. The class given is organism-based. To be noted: in vivo, 504 h. The essentials: (§1)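 Athymic mice bearing subcutaneous right-flank xenografts (2 × 10⁶ cells, dosed at 100–300 mm³; n = 6 per group; vehicle controls). Health was observed daily and body weight measured on indicated days. Body weight change (%) = (Wt/W0 − 1) × 100 against predosing weight, given as group mean ± SEM.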

Series [2] can be described thus: Apparent volume of distribution in Sprague-Dawley rat at 1 mg/kg, iv incubated for 24 hrs by LC/MS/MS method. To be noted: in vivo, read-out: Vd(app). The class given is ADME, organism-based. The method in brief:
(§2)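 Male Sprague-Dawley rats (n = 3) dosed once at 1 mg/kg iv via tail vein, or once at 5 mg/kg by oral gavage, using the same formulation. Serial blood samples were taken over 24 h. Plasma levels were measured by LC/MS/MS (C18 column, 10 mM ammonium formate-0.1% formic acid water/methanol 10/90, ESI positive). Parameters were derived by noncompartmental analysis.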

For series [3], the system named is Mus musculus. Put plainly: Toxicity in NCI-H1975 xenografted BALB/c mouse assessed as induction of eye diseases at 20 mg/kg po, qd for 21 days. The series is classed as organism-based. To be noted: in vivo, 504 h. The essentials: as §1
The target of series [4] is Epidermal growth factor receptor (Homo sapiens, UniProt P00533). The experiment in a line: Inhibition of EGFR (unknown origin) by ELISA method.
Sequence of Epidermal growth factor receptor (P00533 whole entry): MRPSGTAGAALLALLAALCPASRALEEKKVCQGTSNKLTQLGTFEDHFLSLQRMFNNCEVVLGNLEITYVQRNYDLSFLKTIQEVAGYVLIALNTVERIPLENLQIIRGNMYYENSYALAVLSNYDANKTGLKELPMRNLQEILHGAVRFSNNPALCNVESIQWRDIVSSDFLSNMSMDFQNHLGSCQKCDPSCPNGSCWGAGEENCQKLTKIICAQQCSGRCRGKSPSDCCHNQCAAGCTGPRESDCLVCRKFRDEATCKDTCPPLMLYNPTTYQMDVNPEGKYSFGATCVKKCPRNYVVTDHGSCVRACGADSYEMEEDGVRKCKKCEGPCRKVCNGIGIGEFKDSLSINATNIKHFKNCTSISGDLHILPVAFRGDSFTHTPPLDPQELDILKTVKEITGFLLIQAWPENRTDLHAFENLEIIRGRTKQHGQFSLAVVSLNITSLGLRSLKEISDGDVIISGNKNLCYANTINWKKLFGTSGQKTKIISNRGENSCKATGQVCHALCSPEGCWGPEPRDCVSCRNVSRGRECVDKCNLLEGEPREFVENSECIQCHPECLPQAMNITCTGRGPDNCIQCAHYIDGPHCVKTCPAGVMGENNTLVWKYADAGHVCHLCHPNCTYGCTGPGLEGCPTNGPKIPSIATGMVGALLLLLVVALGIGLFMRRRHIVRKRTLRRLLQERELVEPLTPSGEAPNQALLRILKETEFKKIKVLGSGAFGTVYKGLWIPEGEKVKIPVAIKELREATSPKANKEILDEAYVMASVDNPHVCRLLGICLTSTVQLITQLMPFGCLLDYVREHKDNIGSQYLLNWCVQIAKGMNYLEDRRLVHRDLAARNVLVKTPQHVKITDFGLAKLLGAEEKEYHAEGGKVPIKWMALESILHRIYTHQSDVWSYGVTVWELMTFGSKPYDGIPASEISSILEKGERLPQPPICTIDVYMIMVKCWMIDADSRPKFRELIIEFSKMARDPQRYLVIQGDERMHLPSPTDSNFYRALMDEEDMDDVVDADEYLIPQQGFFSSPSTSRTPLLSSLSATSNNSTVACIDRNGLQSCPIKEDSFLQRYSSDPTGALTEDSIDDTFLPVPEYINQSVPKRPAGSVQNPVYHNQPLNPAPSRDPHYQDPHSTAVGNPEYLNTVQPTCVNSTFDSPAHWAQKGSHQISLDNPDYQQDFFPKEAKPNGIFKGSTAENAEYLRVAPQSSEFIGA
A short description of series [5]: Bioavailability in Sprague-Dawley rat at 1 mg/kg, iv incubated for 24 hrs by LC/MS/MS method. The series is classed as ADME, organism-based. To be noted: in vivo. The method in brief: as §2
Series [6] is described as follows: Clearance in Sprague-Dawley rat at 1 mg/kg, iv incubated for 24 hrs by LC/MS/MS method. The series is classed as ADME, organism-based. To be noted: in vivo. The essentials: as §2
The test system of series [7] is Mus musculus. Put plainly: Toxicity in human HCC827 cells xenografted BALB/c mouse assessed as induction of exfoliative skin disorders at 5 mg/kg po, qd for 12 days. To be noted: in vivo, 288 h. The class given is organism-based. The essentials: as §1
Background: In xenograft studies the graft and the host belong to different species.

For series [8], the system named is Mus musculus. The experiment in a line: Toxicity in human HCC827 cells xenografted BALB/c mouse assessed as body weight loss at 5 mg/kg po, qd for 12 days. The class given is organism-based. To be noted: in vivo, 288 h. The essentials: as §1
Series [9] has as its system Mus musculus. The experiment in a line: Toxicity in human HCC827 cells xenografted BALB/c mouse assessed as induction of eye disease at 5 mg/kg po, qd for 12 days. To be noted: in vivo, 288 h. The class given is organism-based. The method in brief: as §1
Series [10] has as its system NCI-H1975. Put plainly: Antitumor activity against human NCI-H1975 cells xenografted in BALB/c mouse assessed as tumor growth inhibition at 13 mg/kg po, qd for 21 days. The class given is functional, organism-based. The essentials: (§3)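 Athymic mice received 2 × 10⁶ tumour cells subcutaneously in the right flank. At 100–300 mm³ they were randomised to control and treatment groups (n = 6); controls received vehicle alone. Tumour volume = length × width²/2 and RTV = Vt/V0.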

The subject of series [11] is Mus musculus. Put plainly: Toxicity in NCI-H1975 xenografted BALB/c mouse assessed as induction of exfoliative skin disorders at 20 mg/kg po, qd for 21 days. The series is classed as organism-based. To be noted: in vivo, 504 h. The essentials:
as §1

For the next series, the system named is HCC827. Put plainly: Antitumor activity against human HCC827 cells xenografted in BALB/c mouse assessed as tumor growth inhibition at 5 mg/kg po, qd for 12 days. The class given is functional, organism-based. The essentials:
as §3

The test system of series [12] is Mus musculus. The experiment in a line: Toxicity in NCI-H1975 xenografted BALB/c mouse assessed as induction of eye diseases at 13 mg/kg po, qd for 21 days. The series is classed as organism-based. To be noted: in vivo, 504 h. The essentials: as §1
Series [13] concerns Mus musculus. The experiment in a line: Toxicity in human A431 cells xenografted BALB/c mouse assessed as body weight loss at 5 and 10 mg/kg po, qd for 18 days. The series is classed as organism-based, A-431. To be noted: in vivo, 432 h. The method in brief:
as §1

A short description of series [14]: AUC (0 to 24 hrs) in Sprague-Dawley rat at 1 mg/kg, iv by LC/MS/MS method. The class given is ADME, organism-based. On the set-up: time < 24 hr, dose 1 mg/kg, route intravenous. To be noted: in vivo. The method in brief: as §2
For series [15], the system named is Mus musculus. The experiment in a line: Toxicity in human A431 cells xenografted BALB/c mouse assessed as induction of exfoliative skin disorders at 5 and 10 mg/kg po, qd for 18 days. The series is classed as organism-based, A-431. To be noted: in vivo, 432 h. The essentials:
as §1

For series [16], the system named is NCI-H1975. The experiment in a line: Antiproliferative activity against human NCI-H1975 cells assessed as growth inhibition. The series is classed as functional. The method in brief:
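NCI-H1975 cells were grown in RPMI with 1 mM sodium pyruvate, 10% FBS and 1% penicillin-streptomycin, under humidified 5% CO₂ at 37 °C. Growth inhibition was read as GI₅₀.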

For series [17], the system named is Mus musculus. The experiment in a line: Toxicity in NCI-H1975 xenografted BALB/c mouse assessed as induction of exfoliative skin disorders at 13 mg/kg po, qd for 21 days. The class given is organism-based. To be noted: in vivo, 504 h. The essentials:
as §1

Series [18] is described as follows: AUC (0 to infinity) in Sprague-Dawley rat at 1 mg/kg, iv by LC/MS/MS method. The class given is ADME, organism-based. Also on record: dose 1 mg/kg, time infinity, route intravenous. To be noted: in vivo. The method in brief:
as §2

Series [19] can be described thus: Mean residence time in Sprague-Dawley rat at 1 mg/kg, iv incubated for 24 hrs by LC/MS/MS method. The series is classed as ADME, organism-based. To be noted: in vivo. The method in brief: as §2
Series [20] concerns A-431. The experiment in a line: Antitumor activity against human A431 cells xenografted in BALB/c mouse assessed as tumor growth inhibition at 5 mg/kg po, qd for 18 days. The series is classed as functional, organism-based. The essentials:
as §3

Series [21] can be described thus: Elimination half-life in Sprague-Dawley rat at 1 mg/kg, iv incubated for 24 hrs by LC/MS/MS method. The series is classed as ADME, organism-based. To be noted: in vivo, read-out: beta t1/2 (converted). The essentials:
as §2

In series [22] the test system is Mus musculus. The experiment in a line: Toxicity in human A431 cells xenografted BALB/c mouse assessed as induction of eye diseases at 5 and 10 mg/kg po, qd for 18 days. The class given is organism-based, A-431. To be noted: in vivo, 432 h. The method in brief: as §1
Series [23] relates to A-431. Put plainly: Antitumor activity against human A431 cells xenografted in BALB/c mouse assessed as tumor growth inhibition at 10 mg/kg po, qd for 18 days. The class given is functional, organism-based. The essentials:
as §3

Activity calls are given as the source filed them. The calls are words filed in the database; no cut-off is given here.

The term IC50 denotes the concentration that gives 50% inhibition. A lower IC50 goes with higher potency. Usually bioavailability stands for dose-corrected exposure relative to a reference, in per cent. A higher bioavailability goes with good availability. For orientation: clearance means the rate of elimination divided by the concentration. As a reminder, the AUC(0-t) is exposure summed from dosing to a finite time, without extrapolation to infinity. A higher AUC(0-t) goes with more exposure. Broadly, the GI50 is the concentration at which growth is held to half of that of the control. In general, AUC(0-inf) refers to the area under the concentration-time curve extrapolated to infinity. The low end stands for less exposure, the high end for more exposure. By MRT is commonly meant the average time that molecules of a dose stay in the body. Consider `O=C(/C=C/CNC1CC1)Nc1cc2c(Nc3ccc(F)c(Cl)c3)ncnc2cc1O[C@H]1CCOC1`, for which the Activity result with Mus musculus [1], in the series on Mus musculus [3], in the series on Mus musculus [7], in the series on Mus musculus [8], with Mus musculus [9] and in the series with Mus musculus [11] was “Non-toxic” each time. Also, the Activity result with Mus musculus [12], with Mus musculus [13], in the series on Mus musculus [15], in the series with Mus musculus [17] and in the series on Mus musculus [22] was “Non-toxic” each time. In series [2], the Vd worked out at 3.82 L/kg. Besides, inhibition in series [4] was half-maximal at 6.5 nM (IC50). For the same molecule, the bioavailability in series [5] worked out at 83.5%. This molecule also showed a clearance in [6] of 25.7 mL/min/kg. The TGI entry in the series on NCI-H1975 [10], in the series on HCC827 and in the series with A-431 [23] was “Active” throughout. The same molecule had an AUC(0-t) at 24 h in [14] of 660 ng·h/mL. In the series on NCI-H1975 [16], the GI50 is 10.2 nM. The same molecule gave an AUC(0-inf) in series [18] of 662 ng·h/mL. In series [19], this molecule had an MRT of 3.88 h. Also, in the series on A-431 [20], the TGI result is “inactive”. Also, the half-life in [21] is 3.15 h.
